Data published in PMC7069794 (Hepatology (Baltimore, Md.), 2020).

What was measured:
[1] = test system: Paneth cells / intestinal crypts of WT mice; test: acute zinc deprivation by dithizone in mice; type: in vivo; conditions: dithizone 75 mg/kg i.p., 6 h
Procedure, shortened: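 Male WT mice received dithizone at 75 mg/kg i.p., and intestines were collected 6 h later. Small-intestinal crypts were isolated for imaging and bacterial killing, and ileal Defa5 and Lyz1 mRNA was measured relative to untreated mice, n=6. Data are mean±SD, compared by t-test, rank-sum or ANOVA as appropriate (P<0.05).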

[2] = test system: released crypt components (mainly AMPs) of isolated mouse crypts; type: cell-based, mice; conditions: 10 μmol/L carbamyl choline, then 2 μmol/L TPEN for 30 min; n=6
Procedure, shortened: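 Crypts isolated from male WT mouse small intestine were treated with 10 μmol/L carbamyl choline to induce granule release. Released material was then exposed to 2 μmol/L TPEN for 30 min for zinc chelation, and its bactericidal activity was measured, n=6. Data are mean±SD.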

E. coli ML35 = E. coli ML35 killing of HD5 with or without zinc determined by flow cytometry; type: cell-based; conditions: n=6; for bactericidal activity: oxidized and reduced forms of HD5, without zinc
[3] = test system: Hepa1c1c7 mouse hepatoma cells; type: cell-based; conditions: LPS 100 ng/mL, 6 h; n=3
[4] = test system: pair-fed and alcohol-fed mice; test: LPS injection 4 hours before finishing chronic feeding in mice; type: in vivo; conditions: LPS 4 mg/kg i.p., n=6
Procedure, shortened: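 Male mice, 12 weeks old, were fed ethanol-containing Lieber-DeCarli liquid diet (alcohol-fed) or isocaloric control liquid diet (pair-fed) for 8 wk. A single LPS dose of 4 mg/kg was given i.p. 4 h before the end of feeding. Read-out was relative hepatic Lcn2 and Cxcl1 mRNA, n=6. Data are mean±SD, compared by t-test or one-way ANOVA with Newman-Keuls post hoc test (P<0.05).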

mice = conditions: cited from earlier work
alcohol-fed mice = type: in vivo
pepsin = type: in vitro ADME
[5] = overnight incubation of HD5red with or without zinc, nUHPLC-MS; type: physicochemical

S=C(N=Nc1ccccc1)NNc1ccccc1 [Dithizone, dithizone]
PC degranulation [1]: rapid PC degranulation
crypt bacterial killing ([1]; n=6): impaired
expression of Defa5 and Lyz1 ([1]; ileal mRNA, n=6): reduced

c1ccc(CN(CCN(Cc2ccccn2)Cc2ccccn2)Cc2ccccn2)nc1 [TPEN, N,N,N′,N′-Tetrakis(2-pyridylmethyl)ethylenediamine]
bacterial killing of released crypt components after zinc chelation [2]: impaired bacterial killing

[Zn] [Zinc, zinc]
bacterial viability, zinc alone (E. coli ML35; zinc without HD5): did not affect bacterial viability

lipopolysaccharide [LPS]
Lcn2 and Cxcl1 expressions in Hepa1c1c7 hepatocytes [3]: directly stimulated
hepatic Cxcl1 expression in AF mice in response to LPS ([4]; alcohol-fed mice): did not further alter
hepatic Lcn2 in AF mice in response to LPS ([4]; alcohol-fed mice): only mildly upregulated
hepatic Lcn2 and Cxcl1 in PF mice in response to LPS ([4]; pair-fed mice): dramatically upregulated

B1: human α-defensin 5 (peptide, UniProt Q01523 20-94, looked up)
Defensin alpha 5: ESLQERADEATTQKQSGEDNQDLAISFAGNGLSALRTSGSQARATCYCRTGRCATRESLSGVCEISGRLYRLCCR
modifications: Defensin-5
intestinal injury caused by alcohol and colitis (mice): attenuated
Akkermensia sp. in mice (mice; without decreasing microbial diversity): increased
intestinal structural changes (slight villous blunting), H&E staining (alcohol-fed mice; AF+HD5 group vs AF group (Fig. S11)): improved
Verrucomicrobiaceae abundance in cecal contents (alcohol-fed mice; AF+HD5 mice, mean±SD, AF mice 2.03±0.69%, P<0.001, n=8): 20.39±5.29%
plasma ALT levels (alcohol-fed mice; AF+HD5 vs AF, n=8): decreased
A. muciniphila abundance, PCR analysis (alcohol-fed mice; cecal contents, AF+HD5 vs AF, n=4): significantly enriched
expression of intestinal Il22 (alcohol-fed mice; ileal mRNA, AF+HD5 vs AF): notably augmented
levels of inflammatory cytokines/chemokines, including Ip10, Tnfa, and Mip2 (alcohol-fed mice; ileal mRNA, AF+HD5 vs AF): lowered
expression of ileal α-defensins, including Defa4, Defa20 and Defa21 (alcohol-fed mice; ileal mRNA, AF+HD5 vs AF, n=6): upregulated
alcohol-impaired distribution of ZO-1 and claudin-1 (alcohol-fed mice; ileum, IF staining and Western blot, n=3): reversed
alcohol-induced Lcn2 and Cxcl1 elevation, macrophage activation, and immune cell infiltration (alcohol-fed mice; liver, mRNA n=6, IHC/IF n=3): reduced
plasma ethanol levels and protein levels of CYP2E1 and ALDH2 (alcohol-fed mice; mouse, in vivo): remained the same
PAMP translocation, including endotoxemia and increased hepatic bacterial DNAs (alcohol-fed mice; plasma endotoxin, hepatic 16S rRNAs, n=8): effectively reversed
intact HD5 that bypassed gastric digestion (pepsin): 75%
antibacterial function of both forms of HD5 with zinc (E. coli ML35; HD5 oxidized and reduced forms, with zinc vs without): significantly improved
bactericidal activity (E. coli ML35): effectively killed bacteria

B2: HD5red: reduced form of HD5 (peptide, UniProt Q01523 20-94, looked up)
Defensin alpha 5: B1 Defensin alpha 5
modifications: Defensin-5 reduced form
redox state of HD5red after overnight incubation in the absence of zinc ([5]; no zinc): all became oxidized
redox state of HD5red after overnight incubation with zinc ([5]; with zinc): a majority of HD5 remained in reduced forms
bactericidal activity (E. coli ML35): more potent
